# Data as given in ChEMBL document CHEMBL1268935, “3-O-arylmethylgalangin, a novel isostere for anti-HCV 1,3-diketoacids (DKAs)” (Bioorg Med Chem, 2010).
# How the values were obtained:
# Hepatitis C virus = assay: Antiviral activity against HCV genotype 1 harboring luc-ubi-neo fusion gene infected in human Huh7 cells assessed as inhibition of viral RNA replication after 4 days by luciferase assay; format: functional, organism-based, Hepacivirus hominis; details: genotype 1, Huh-7, 96 h
# In short: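 Huh-5-2 cells (Huh-7 carrying a subgenomic genotype 1 HCV replicon with luc-ubi-neo fusion gene) were seeded at 5 × 10³/well in complete DMEM with G418 and held 24 h at 37 °C, 5% CO₂. Medium was refreshed with G418 and compounds added from DMSO stock, then incubated 4 days at 37 °C. Luciferase was read out, and EC₅₀ was taken as 50% inhibition of replicon RNA replication. Interferon α-2b at 10,000 units/well served as reference.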
# [1] = Cytotoxicity against human HuH5.2 cells after 3 days by WST-1 assay; format: cell-based, Huh-5-2
# In short: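 Huh-7-derived Huh-5-2 cells carrying subgenomic genotype 1 HCV replicon (luc-ubi-neo); 5 × 10³ cells/well seeded in complete DMEM with G418; serial compound dilutions in DMEM without G418 added 24 h after seeding; proliferation 3 days at 37 °C; cell number by WST-1. CC50 = concentration reducing cell proliferation by 50%.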
# [2] = Selectivity index, ratio of CC50 for human HuH5.2 cells to EC50 for HCV genotype 1 harboring luc-ubi-neo fusion gene
# In short: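 SI is CC₅₀/EC₅₀, both measured in Huh-5-2 replicon cells seeded at 5 × 10³/well. For CC₅₀, serial dilutions in complete DMEM without G418 were added 24 h after seeding, cells grew 3 days at 37 °C, and cell number was read by WST-1. EC₅₀ came from the 4-day replicon luciferase assay run with G418.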
# [3] = Inhibition of HCV recombinant NS5B polymerase using [alpha32p]GTP after 30 mins by scintillation counting; set-up: species or system Hepacivirus hominis
# In short: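 Recombinant NS5B primer/template-directed transcription in 30 mM Tris–HCl pH 7.2; compounds at various concentrations from 10% DMSO–water stocks, final DMSO 1%; stopped with 33 mM EDTA; products captured on DEAE filters, washed with 5% dibasic sodium phosphate, scintillation counted. IC50 estimated from primary cpm data, triplicate.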
Compound,EC50 (Hepatitis C virus) [µM],CC50 at 72 h [1] [µM],Ratio CC50/EC50 [2],IC50 [3] [µM]
COc1ccccc1COc1c(-c2ccccc2)oc2cc(O)cc(O)c2c1=O,28,53,1.9,> 50
Cc1ccc(COc2c(-c3ccccc3)oc3cc(O)cc(O)c3c2=O)cc1,14,40,2.9,45.2
N#Cc1ccc(COc2c(-c3ccccc3)oc3cc(O)cc(O)c3c2=O)cc1,10,48,4.8,1.3
O=c1c(OCc2ccc([N+](=O)[O-])cc2)c(-c2ccccc2)oc2cc(O)cc(O)c12,7,40,5.7,> 50
O=c1c(OCc2ccc(Br)cc2)c(-c2ccccc2)oc2cc(O)cc(O)c12,12,2,0.2,1.4
Cc1cccc(COc2c(-c3ccccc3)oc3cc(O)cc(O)c3c2=O)c1,28,29,1,30
O=c1c(OCc2ccccc2Cl)c(-c2ccccc2)oc2cc(O)cc(O)c12,38,> 100,,> 50
O=c1c(OCc2cccc(Cl)c2)c(-c2ccccc2)oc2cc(O)cc(O)c12,25,46,1.8,0.1
N#CCCCOc1ccccc1C(=O)/C=C(\O)C(=O)O,,,,0.35
O=c1c(OCc2cccc(Br)c2)c(-c2ccccc2)oc2cc(O)cc(O)c12,18,15,0.8,4.6
O=c1c(OCc2ccc(Cl)cc2)c(-c2ccccc2)oc2cc(O)cc(O)c12,15,36,2.4,0.3
Cc1ccccc1COc1c(-c2ccccc2)oc2cc(O)cc(O)c2c1=O,34,55,1.6,7.2
N#Cc1ccccc1COc1c(-c2ccccc2)oc2cc(O)cc(O)c2c1=O,5,> 100,,11
COc1cccc(COc2c(-c3ccccc3)oc3cc(O)cc(O)c3c2=O)c1,22,28,,21
COc1ccc(COc2c(-c3ccccc3)oc3cc(O)cc(O)c3c2=O)cc1,10,57,5.7,29.5
O=c1c(OCc2ccccc2Br)c(-c2ccccc2)oc2cc(O)cc(O)c12,9,12,1.3,10.5
O=c1c(OCc2ccccc2[N+](=O)[O-])c(-c2ccccc2)oc2cc(O)cc(O)c12,12,51,4.3,> 50
O=c1c(OCc2cccc([N+](=O)[O-])c2)c(-c2ccccc2)oc2cc(O)cc(O)c12,5,31,6.2,6.4
N#Cc1cccc(COc2c(-c3ccccc3)oc3cc(O)cc(O)c3c2=O)c1,36,21,0.6,0.2
